This is an account of results in ChEMBL document CHEMBL4373712, “Bioactivatable Pseudotripeptidization of Cyclic Dipeptides To Increase the Affinity toward Oligopeptide Transporter 1 for Enhanced Oral Absorption: An Application to Cyclo(l-Hyp-l-Ser) (JBP485)” (J Med Chem, 2019).

One may read the Tmax as the time at which the peak concentration occurs.

The nature of data set [1]: Cmax in Sprague-Dawley rat at 6 mg/kg, iv by UPLC-MS/MS analysis. Particulars: in vivo. The format is ADME, organism-based. More on the design: dose 6 mg/kg, route intravenous. The procedure, abridged: (§1)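 Male SD rats, 200-250 g, fasted 12 h with water, n=6. Oral dose of 12 mg/kg as JBP485 equivalent; dose-effect arms at 12 and 100 mg/kg. JBP485 given iv at 6 mg/kg as the reference. Jugular blood taken at 0.083-10 h. Plasma JBP485 by UPLC-MS/MS. Absolute F = (AUCpo×Div)/(AUCiv×Dpo)×100%, using AUC0-t.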

Data set [2] can be described thus: Cmax in Sprague-Dawley rat at 12 mg/kg, po by UPLC-MS/MS analysis. The format is ADME, organism-based. The arrangement: dose 12 mg/kg, route oral. To be noted: in vivo. The procedure, abridged:
as §1

Data set [3] in a line: Tmax in Sprague-Dawley rat at 12 mg/kg, po by UPLC-MS/MS analysis. Particulars: in vivo. The format is ADME, organism-based. An outline of the steps: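 Fasted male SD rats (200–250 g), oral 12 mg/kg (prodrugs calculated as JBP485). Jugular blood 0.083–10 h, centrifuged, plasma JBP485 by UPLC-MS/MS; n=6.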
The nature of data set [4]: AUC (0 to t) in Beagle dog at 12 mg/kg, po by UPLC-MS/MS analysis. Particulars: in vivo. The format is ADME, organism-based, Canis lupus familiaris. The procedure, abridged:
(§2)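 Male beagle dogs, 2 years old, 8-10 kg, n=6. Single oral dose of 12 mg/kg (prodrug dosed as JBP485 equivalent) given in aqueous solution. Jugular venipuncture blood taken at 0.167-8 h into sodium heparin tubes. Plasma JBP485 measured by UPLC-MS/MS; AUC0-t and Cmax from the concentration-time profiles.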

Data set [5] is described as follows: Cmax in Beagle dog at 12 mg/kg, po by UPLC-MS/MS analysis. The format is ADME, organism-based, Canis lupus familiaris. Particulars: in vivo. The arrangement: dose 12 mg/kg, route oral. The procedure, abridged:
as §2

Data set [6] can be described thus: Tmax in Beagle dog at 12 mg/kg, po by UPLC-MS/MS analysis. The class given is ADME, organism-based, Canis lupus familiaris. To be noted: in vivo. The procedure, abridged:
(§3)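 Male beagle dogs, 2 years old, 8–10 kg, dosed orally at 12 mg/kg (prodrug calculated as JBP485) in aqueous solution. Jugular blood taken 0.167–8 h into heparin, centrifuged, plasma JBP485 by UPLC-MS/MS; n=6.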

Data set [7] can be described thus: Terminal half life in Beagle dog at 12 mg/kg, po by UPLC-MS/MS analysis. The format is ADME, organism-based, Canis lupus familiaris. Particulars: in vivo, read-out: beta t1/2 (converted). An outline of the steps: as §3
For data set [8], the system named is Rattus norvegicus. Kind of data set: Anti-hepatitis activity in ANIT-induced Sprague-Dawley rat model of liver injury assessed as reduction in serum alanine aminotransferase level at 6.25 to 12.5 mg/kg, ip administered 30 mins prior to ANIT challenge and subsequent dosing at 8, 22, 32, and 46 hrs post ANIT challenge and measured 48 hrs post ANIT challenge. The format is functional, organism-based. The procedure, abridged: (§4)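 ANIT (50 mg/kg ip, olive oil) cholestatic liver injury in male SD rats, 6 per group. Oral or ip dosing (UDCA 100 mg/kg po in CMC-Na) at 30 min before and 8, 22, 32 and 46 h after ANIT. Serum collected at 48 h from the abdominal aorta; ALT and AST activities measured with kits.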

Data set [9] has as its system Rattus norvegicus. Kind of data set: Anti-hepatitis activity in ANIT-induced Sprague-Dawley rat model of liver injury assessed as reduction in serum aspartate aminotransferase level at 6.25 to 12.5 mg/kg, ip administered 30 mins prior to ANIT challenge and subsequent dosing at 8, 22, 32, and 46 hrs post ANIT challenge and measured 48 hrs post ANIT challenge. The class given is functional, organism-based. An outline of the steps:
as §4

Data set [10] relates to Rattus norvegicus. Kind of data set: Anti-hepatitis activity in ANIT-induced Sprague-Dawley rat model of liver injury assessed as reduction in serum aspartate aminotransferase level at 6.25 to 25 mg/kg, po administered 30 mins prior to ANIT challenge and subsequent dosing at 8, 22, 32, and 46 hrs post ANIT challenge and measured 48 hrs post ANIT challenge. The class given is functional, organism-based. The procedure, abridged:
as §4

The nature of data set [11]: AUC (0 to t) in Sprague-Dawley rat assessed as JBP485 level at 100 mg/kg, po by LC-MS/MS analysis. The format is ADME, organism-based. To be noted: in vivo. An outline of the steps:
as §1

A short description of data set [12]: Cmax in Sprague-Dawley rat assessed as JBP485 level at 100 mg/kg, po by LC-MS/MS analysis. The format is ADME, organism-based. More on the design: dose 100 mg/kg, route oral. Particulars: in vivo. An outline of the steps:
as §1

Data set [13] in a line: Terminal half life in Sprague-Dawley rat assessed as JBP485 level at 100 mg/kg, po by LC-MS/MS analysis. The class given is ADME, organism-based. Particulars: in vivo. The procedure, abridged:
(§5)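 Male SD rats (200–250 g) fasted 12 h, given JBP485 or prodrug (calculated as JBP485) orally at 12 or 100 mg/kg. Jugular blood sampled 0.083–10 h, plasma JBP485 by UPLC-MS/MS; n=6.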

Data set [14] in a line: AUC (0 to t) in Sprague-Dawley rat assessed as JBP485 level at 12 mg/kg, po by LC-MS/MS analysis. To be noted: in vivo. The class given is ADME, organism-based. The procedure, abridged:
as §1

Data set [15] is described as follows: Tmax in Sprague-Dawley rat assessed as JBP485 level at 12 mg/kg, po by LC-MS/MS analysis. Particulars: in vivo. The class given is ADME, organism-based. The procedure, abridged:
as §5

The nature of data set [16]: Terminal half life in Sprague-Dawley rat assessed as JBP485 level at 12 mg/kg, po by LC-MS/MS analysis. Particulars: in vivo. The format is ADME, organism-based. The procedure, abridged:
as §5

Data set [17] is described as follows: Ratio of half-life in pH 7.2 phosphate buffer to half-life in Sprague-Dawley rat intestinal homogenates. Particulars: tissue homogenate. The class given is ADME, tissue-based.
The nature of data set [18]: Ratio of half-life in pH 7.2 phosphate buffer to half-life in Sprague-Dawley rat plasma. The class given is ADME.
Data set [19] can be described thus: Cmax in Sprague-Dawley rat assessed as JBP485 level at 12 mg/kg equiv of JBP485 administered orally by UPLC-MS/MS analysis. More on the design: dose 12 mg/kg, route oral. The class given is ADME, organism-based. Particulars: in vivo, po. The procedure, abridged:
as §1

Data set [20] can be described thus: Oral bioavailability in Sprague-Dawley rat assessed as JBP485 level at 12 mg/kg equiv of JBP485 by UPLC-MS/MS analysis. The class given is ADME, organism-based. Particulars: in vivo. The procedure, abridged: as §1
Data set [21] in a line: Cmax in Beagle dog assessed as JBP485 level at 12 mg/kg equiv of JBP485 administered orally by UPLC-MS/MS analysis. The arrangement: dose 12 mg/kg, route oral. Particulars: in vivo, po. The class given is ADME, organism-based, Canis lupus familiaris. The procedure, abridged:
as §2

The nature of data set [22]: Tmax in Beagle dog assessed as JBP485 level at 12 mg/kg equiv of JBP485 administered orally by UPLC-MS/MS analysis. The format is ADME, organism-based, Canis lupus familiaris. Particulars: in vivo, po. An outline of the steps:
as §3

Data set [23] can be described thus: Terminal half life in Beagle dog assessed as JBP485 level at 12 mg/kg equiv of JBP485 administered orally by UPLC-MS/MS analysis. To be noted: in vivo, po. The class given is ADME, organism-based, Canis lupus familiaris. The procedure, abridged: as §3
In data set [24] the test system is Rattus norvegicus. Description: Anti-hepatitis activity in ANIT-induced Sprague-Dawley rat model of liver injury assessed as reduction in liver necrosis at 3.125 to 25 mg/kg, po administered 30 mins prior to ANIT challenge and subsequent dosing at 8, 22, 32, and 46 hrs post ANIT challenge and measured 48 hrs post ANIT challenge by H and E staining-based assay. The format is functional, organism-based. The procedure, abridged:
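ANIT 50 mg/kg ip liver-injury model in male SD rats, 6 per group. Oral or ip treatment at 30 min before and 8, 22, 32 and 46 h after ANIT. Liver excised at 48 h, fixed in 4% formalin, stained with H&E, and examined microscopically for hepatocellular edema and necrosis.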

For data set [25], the system named is Rattus norvegicus. Kind of data set: Anti-hepatitis activity in ANIT-induced Sprague-Dawley rat model of liver injury assessed as reduction in serum aspartate aminotransferase level at 3.125 to 25 mg/kg, po administered 30 mins prior to ANIT challenge and subsequent dosing at 8, 22, 32, and 46 hrs post ANIT challenge and measured 48 hrs post ANIT challenge. The class given is functional, organism-based. The procedure, abridged:
as §4

Active and inactive are the calls of the source. The rule behind the calls is not given here.

Take `O=C1N[C@@H](CO)C(=O)N2C[C@H](O)C[C@@H]12`: the Cmax in [1] amounted to 334.91 nM/ml; in [2], 27.8 µM; in [5], 26.65 nM/ml; in [12], 95.96 nM/ml. In addition, the results for the Tmax in [3], in [6] and in data set [15] were 1.25 h, 1.5 h and 1.25 h, respectively. Further, the AUCt in [4] amounted to 89.15 nM/ml.hr; in [11] it was 324 µM·h; in [14], 81.4 nM/ml.hr. Moreover, in data set [7], the half-life was 5.23 h. Further, the result with Rattus norvegicus [8], in the data set with Rattus norvegicus [9] and in the data set on Rattus norvegicus [10] was Active. Besides, the “beta t1/2” value worked out at 1.5 h in data set [13] and 2.12 h in [16].
Turning to `CC(C)[C@H](N)C(=O)OC[C@@H]1NC(=O)[C@@H]2C[C@@H](O)CN2C1=O`, the Ratio in data set [17] and in data set [18] was 3 to 35 in each case. Moreover, the Cmax in data set [19] was 113 µM; in [21], 85.9 nM/ml. Also, the F in data set [20] was 50.1%. Besides, the Tmax in data set [22] stood at 0.58 h. Also, the “beta t1/2” value in data set [23] came to 1.68 h. The result in the data set on Rattus norvegicus [24] and in the data set with Rattus norvegicus [25] was Active.
